The values that follow come from PubChem BioAssay.

Each structure is given as a SMILES string. Active and inactive are the calls of the source.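 The calls were made as follows, unless noted: active = viability at or below 30% in both replicate assays; inconclusive = viability at or below 30% in just one of the two assays; inactive = the rest.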

A short description of test [1]: SK-BR-3 cell growth inhibitors, pilot screen, 24 h, human (AID 572;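 active = viability at or below 10% of carrier control in both of two separate runs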;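 also: compound exposure lasted between 18 and 24 h rather than exactly 24 h; 100% = carrier-treated control wells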). Conditions: SK-BR-3 viability, CellTiter-Glo luminescence, at 10 µM, stronger effect = lower value. In general terms: In ATP-based viability assays light output follows the ATP content of the culture.
A short description of test [2]: HUVEC growth inhibition – cell-based, human, primary screen (AID 575).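 Also: 100% = median of untreated cell wells with 0.1% DMSO on each plate.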 Conditions: HUVEC proliferation, CellTiter-Glo luminescence, 72 h; at 10 µM; stronger effect = lower value. The method, boiled down: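 Test system: primary human umbilical vein endothelial cells. Quantity: 1250 cells/well. Compound: single 10 µM dose, 0.1% DMSO, from 5x medium stock. Timing: 72 h treatment at 37 °C. Detection: ATP-based CellTiter-Glo luminescent read. Benchmarks: vehicle and MePR control wells. Format: 384-well plates coated with collagen.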

A short description of test [3]: growth inhibitors of H69AR lung tumor, primary screen, human, duplicate replicates (AID 580;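 active = viability at or under a set limit in both replicates, limit being median viability minus 3 SD, cut at about 48% in these data, passing the limit was not always enough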;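 also: 100% = mean luminescence of untreated wells and 0% = no signal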). The settings on record: H69AR lung tumor cells viability, ATP luminescence, 72 h; at 10 µM; stronger effect = lower value.
The nature of test [4]: reversal of MRP1-mediated doxorubicin resistance, pilot screen, H69AR cells, doxorubicin co-treatment (AID 601;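 active = viability loss from added drug above about 55%, and viability with drug at most 40%, in both replicates, limit read from the data, passing the limit was not always enough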). Conditions: CellTiter-Glo, 72 h, at 10 µM; for differential viability (reversal): stronger effect = higher value.
Test [5] is described as follows: 384-well plate pilot, post-Golgi transport modulator project, inhibition of yeast transport mutant growth (AID 636; in the data active = inhibition above about 31%). Conditions: absorbance 615 nm, about 18 h, stronger effect = higher value.
Test [6] is described as follows: growth suppression of yeast trafficking mutant, preliminary HTS, modulators of trafficking downstream of Golgi apparatus project, 1536-format plate, OD 615 nm (AID 637; in the data active = inhibition above about 30%). The settings on record: yeast transport mutant growth, absorbance 615 nm, 18 h; stronger effect = higher value.
Where [7] appears, read: H69AR cells + 2 uM doxorubicin, measured here: viability with 2 uM doxorubicin, stronger effect = lower value.
[8] abbreviates: H69AR cells, compound alone cytotoxicity.

By viability is commonly meant a read-out of living cells in per cent, often relative to untreated cells. One may read the inhibition as the drop in the measured response relative to a control, in per cent. Regarding `CCN(CC)CCN1C(=O)C(=O)/C(=C(/O)c2ccc(OC(C)C)cc2)C1c1ccncc1` (stereo unspecified), the viability in test [1] was 133% (inactive); in test [2] it was 112% (inactive); in test [3], 91.1% (inactive); in test [4] (setting [7]), 84.5%; in test [4] (setting [8]) it was 91.1%. Besides, the differential viability (reversal) in test [4] (H69AR cells + 2 uM doxorubicin) was 6.59% (inactive). The inhibition in test [5] was -6.76% (inactive); in test [6] it was 3.09% (inactive).
Take `CN(C)c1ccc(NC(=O)c2ccncc2)c2ccccc12`: the viability in test [1] is 113% (inactive); in test [2], 108% (inactive); in test [3] it was 101% (inactive); in test [4] (setting [7]) it was 95.2%; in test [4] (setting [8]), 101%. Also, the differential viability (reversal) in test [4] (H69AR cells + 2 uM doxorubicin) is 5.85% (inactive). Besides, the figures for the inhibition in test [5] and in test [6] were -7.43% (inactive) and -0.73% (inactive), respectively.
`Brc1ccc2[nH]c3nc(SCCN4CCOCC4)nnc3c2c1`: the viability in test [1] was 100% (inactive); in test [2], 89.8% (inactive); in test [3], 87% (inactive); in test [4] (setting [7]), 76.2%; in test [4] (setting [8]) it was 87%. Moreover, the differential viability (reversal) in test [4] (H69AR cells + 2 uM doxorubicin) was 10.9% (inactive). Moreover, the inhibition was 2.21% (inactive) in test [5] and 11.6% (inactive) in test [6].
On to `Cc1cc(C(=O)Nc2nnc(C(F)(F)F)s2)no1`, for which the viability in test [1] was 98% (inactive); in test [2], 107% (inactive); in test [3], 105% (inactive); in test [4] (setting [7]), 99.8%; in test [4] (setting [8]), 105%. In addition, the differential viability (reversal) in test [4] (H69AR cells + 2 uM doxorubicin) was 5.13% (inactive). Further, the values for the inhibition in test [5] and in test [6] were -7.4% (inactive) and 0.32% (inactive), respectively.
Consider `CC(C)(C#N)Nn1cnnc1`, for which the viability was 135% (inactive) in test [1]; 104% (inactive) in test [2]; 85.9% (inactive) in test [3]; 90.7% in test [4] (setting [7]); 85.9% in test [4] (setting [8]). Besides, the differential viability (reversal) in test [4] (H69AR cells + 2 uM doxorubicin) is -4.76% (inactive). Also, the inhibition in test [5] was -4.73% (inactive); in test [6], 4.18% (inactive).
As to `O=C(NCC1CCCO1)c1cc(-c2ccncc2)nc2ccc(S(=O)(=O)N3CCOCC3)cc12` (stereo unspecified), the viability in test [1] is 106% (inactive); in test [2], 111% (inactive); in test [3], 95.8% (inactive); in test [4] (setting [7]), 87%; in test [4] (setting [8]), 95.8%. Also, the differential viability (reversal) in test [4] (H69AR cells + 2 uM doxorubicin) was 8.86% (inactive). Further, the inhibition was -7.87% (inactive) in test [5] and 4.18% (inactive) in test [6].
Consider `CC(=O)N=c1sc(S(N)(=O)=O)nn1C`, for which the viability in test [1] was 84% (inactive); in test [2] it was 77.6% (inactive); in test [3], 93.9% (inactive); in test [4] (setting [7]), 72.8%; in test [4] (setting [8]) it was 93.9%. Further, the differential viability (reversal) in test [4] (H69AR cells + 2 uM doxorubicin) was 21.1% (inactive). In addition, the inhibition in test [5] is 0.39% (inactive); in test [6], 3.17% (inactive).
For `Nc1ncnc2c1ncn2[C@@H]1O[C@H](CO)[C@@H](O)[C@H]1O`, the viability in test [1] is 105% (inactive); in test [2], 93.9% (inactive); in test [3], 113% (inactive); in test [4] (setting [7]), 87%; in test [4] (setting [8]), 113%. Also, in test [4] (H69AR cells + 2 uM doxorubicin), the differential viability (reversal) was 25.9% (inactive). Besides, the inhibition in test [5] was -2.47% (inactive); in test [6] it was 0.33% (inactive).
For the molecule `COc1ccc(CC(=O)Nc2cc(Cl)ccc2O)cc1`, the viability in test [1] was 110% (inactive); in test [2] it was 84.5% (inactive); in test [3], 81.1% (inactive); in test [4] (setting [7]), 80.4%; in test [4] (setting [8]) it was 81.1%. In test [4] (H69AR cells + 2 uM doxorubicin), the differential viability (reversal) is 0.69% (inactive). For the same molecule, the figures for the inhibition in test [5] and in test [6] were -4.53% (inactive) and -3.09% (inactive), respectively.
In the case of `O=C(COC(=O)c1cccc(S(=O)(=O)N2CCc3ccccc32)c1)NC1CCS(=O)(=O)C1` (stereo unspecified), the viability was 90% (inactive) in test [1]; 114% (inactive) in test [2]; 102% (inactive) in test [3]; 101% in test [4] (setting [7]); 102% in test [4] (setting [8]). For the same molecule, the differential viability (reversal) in test [4] (H69AR cells + 2 uM doxorubicin) is 0.47% (inactive). The inhibition in test [5] is -4.05% (inactive); in test [6], -7.64% (inactive).
`COC(=O)c1c(NC(=O)CSc2nnnn2C)sc(C)c1C`: the viability in test [1] was 96% (inactive); in test [2], 84.9% (inactive); in test [3], 92.5% (inactive); in test [4] (setting [7]) it was 88.1%; in test [4] (setting [8]) it was 92.5%. Besides, the differential viability (reversal) in test [4] (H69AR cells + 2 uM doxorubicin) is 4.44% (inactive). In addition, the inhibition in test [5] was 0.14% (inactive); in test [6] it was -2% (inactive).
Take `O=C(NCCN1CCOCC1)C1CCC(=O)N1Cc1ccccc1Cl` (stereo unspecified): the viability is 148% (inactive) in test [1]; 96.4% (inactive) in test [2]; 90% (inactive) in test [3]; 86.3% in test [4] (setting [7]); 90% in test [4] (setting [8]). Moreover, in test [4] (H69AR cells + 2 uM doxorubicin), the differential viability (reversal) is 3.78% (inactive). Further, the values for the inhibition in test [5] and in test [6] were -1.43% (inactive) and -1.48% (inactive), respectively.
Take `c1ccc(-c2nc3cnccn3c2Nc2ccc3c(c2)OCCO3)cc1`: the viability in test [1] is 96% (inactive); in test [2], 107% (inactive); in test [3], 91.5% (inactive); in test [4] (setting [7]), 52.9%; in test [4] (setting [8]) it was 91.5%. Further, the differential viability (reversal) in test [4] (H69AR cells + 2 uM doxorubicin) was 38.5% (inactive). The inhibition in test [5] is -5.47% (inactive); in test [6], -1.27% (inactive).
Turning to `COc1ccc(NC(=O)Nc2ccccc2C)c(OC)c1`, the viability in test [1] is 93% (inactive); in test [2] it was 95.1% (inactive); in test [3], 89% (inactive); in test [4] (setting [7]), 68.2%; in test [4] (setting [8]), 89%. Besides, the differential viability (reversal) in test [4] (H69AR cells + 2 uM doxorubicin) is 20.8% (inactive). The values for the inhibition in test [5] and in test [6] were -4.8% (inactive) and -1.09% (inactive), respectively.
Regarding `CC1=C(C(=O)N2CCOCC2)C(c2ccsc2)C2=C(CCCC2=O)N1` (stereo unspecified), the viability is 96% (inactive) in test [1]; 107% (inactive) in test [2]; 90.4% (inactive) in test [3]; 90.5% in test [4] (setting [7]); 90.4% in test [4] (setting [8]). For the same molecule, in test [4] (H69AR cells + 2 uM doxorubicin), the differential viability (reversal) was -0.065% (inactive). Besides, the inhibition in test [5] was -2.47% (inactive); in test [6] it was 7.74% (inactive).
As to `COCCCNC(=O)C1CCN(C(=O)Nc2ccc(Cl)cc2)CC1`, the viability in test [1] is 131% (inactive); in test [2], 92.2% (inactive); in test [3], 99% (inactive); in test [4] (setting [7]) it was 87.4%; in test [4] (setting [8]), 99%. Further, in test [4] (H69AR cells + 2 uM doxorubicin), the differential viability (reversal) is 11.6% (inactive). The values for the inhibition in test [5] and in test [6] were -1.04% (inactive) and 1.15% (inactive), respectively.
Take `Cc1[nH]c(C(=O)N2CCCCC2)c(C)c1C(=O)NC1CCCCC1`: the viability in test [1] was 88% (inactive); in test [2], 92.4% (inactive); in test [3], 103% (inactive); in test [4] (setting [7]), 84.4%; in test [4] (setting [8]), 103%. For the same molecule, the differential viability (reversal) in test [4] (H69AR cells + 2 uM doxorubicin) was 18.4% (inactive). Also, the inhibition was 1.43% (inactive) in test [5] and 0.66% (inactive) in test [6].
